# Laboratory results: ChEMBL document CHEMBL1144562, “Synthesis of a new class of 2-anilino substituted nicotinyl arylsulfonylhydrazides as potential anticancer and antibacterial agents” (2007)
# Key:
# Type in all cases: functional
# MDA-MB-231 = experiment: Antitumor activity against MDA-MB-231 cells; details: Homo sapiens, read-out: Log TGI (converted)
# MDA-MB-435 = experiment: Antitumor activity against MDA-MB-435 cells; details: Homo sapiens
# BT-549 = experiment: Antitumor activity against BT549 cells; details: Homo sapiens
# T47D = experiment: Antitumor activity against T47D cells; details: Homo sapiens
# In short: (§1)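 Tested in the NCI 60-human-tumour-cell-line panel at five concentrations, in 10-fold dilutions from 10^-4 to 10^-8 M. Three parameters were taken from the dose-response data, each as log10 of the molar concentration: GI50 (50% net growth inhibition), TGI (total growth inhibition) and LC50 (50% net cell death).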
# Escherichia coli = experiment: Antibacterial activity against Escherichia coli MTCC 448 after 18 hrs; details: MTCC 448, 18 h
# In short: (§2)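 Disc diffusion (Kirby–Bauer) on Mueller-Hinton agar inoculated with fresh bacteria at 1-5 × 10^4 cfu mL-1. Compounds were dissolved in DMF at a range of concentrations, and discs were placed in triplicate. Plates were incubated at 30 °C for 18 h. MIC was taken as the lowest concentration giving no visible bacterial growth on the plate.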
# Pseudomonas aeruginosa = experiment: Antibacterial activity against Pseudomonas aeruginosa MTCC 424 after 18 hrs; details: MTCC 424, 18 h; in short: as §2
# [1] = tested on: Staphylococcus epidermidis; experiment: Antibacterial activity against Staphylococcus epidermidis MTCC 435 after 18 hrs; details: MTCC 435, 18 h; in short: as §2
# Bacillus subtilis = experiment: Antibacterial activity against Bacillus subtilis MTCC 441 after 18 hrs; details: MTCC 441, 18 h; in short: as §2
# CCRF-CEM = experiment: Antitumor activity against CCRF-CEM cells; details: Homo sapiens
# K562 = experiment: Antitumor activity against K562 cells; details: Homo sapiens
# HOP-62 = experiment: Antitumor activity against HOP62 cells; details: Homo sapiens
# HOP-92 = experiment: Antitumor activity against HOP92 cells; details: Homo sapiens
# [2] = Antitumor activity against NCI-H322 cells; details: Homo sapiens
# NCI-H460 = experiment: Antitumor activity against NCI-H460 cells; details: Homo sapiens
# HCC 2998 = experiment: Antitumor activity against HCC2998 cells; details: Homo sapiens
# HCT-116 = experiment: Antitumor activity against HCT116 cells; details: Homo sapiens
# KM12 = experiment: Antitumor activity against KM12 cells; details: Homo sapiens
# SW-620 = experiment: Antitumor activity against SW620 cells; details: Homo sapiens; in short: as §1
# SF-268 = experiment: Antitumor activity against SF268 cells; details: Homo sapiens
# SF-539 = experiment: Antitumor activity against SF539 cells; details: Homo sapiens
# SNB-19 = experiment: Antitumor activity against SNB19 cells; details: Homo sapiens; in short: as §1
# SNB-75 = experiment: Antitumor activity against SNB75 cells; details: Homo sapiens; in short: as §1
# U-251 = experiment: Antitumor activity against U251 cells; details: Homo sapiens; in short: as §1
# [3] = read-out: Log LC50 (the source's name) (converted)
structure (smiles),measurement,setting,value
O=C(NNS(=O)(=O)c1ccc(F)cc1)c1cccnc1Nc1ccc(Cl)cc1Cl,TGI,MDA-MB-231,> 100 µM
same,GI50,MDA-MB-435,85.1 µM
same,LC50,MDA-MB-435,> 100 µM
same,TGI,MDA-MB-435; read-out: Log TGI (converted),> 100 µM
same,GI50,BT-549,36.3 µM
same,LC50,BT-549,> 100 µM
same,TGI,BT-549; read-out: Log TGI (converted),100 µM
same,GI50,T47D,18.6 µM
same,CC50,T47D; [3],> 100 µM
same,TGI,T47D; read-out: Log TGI (converted),> 97.7 µM
same,MIC,Escherichia coli,15 mg/L
same,MIC,Pseudomonas aeruginosa,> 25 mg/L
same,MIC,[1],21 mg/L
same,MIC,Bacillus subtilis,9 mg/L
same,LC50,CCRF-CEM,> 100 µM
same,TGI,CCRF-CEM; read-out: Log TGI (converted),> 100 µM
same,GI50,CCRF-CEM; read-out: pGI50 (converted),20.9 µM
same,GI50,K562,20 µM
same,LC50,K562,> 100 µM
same,TGI,K562; read-out: Log TGI (converted),83.2 µM
same,GI50,HOP-62,30.9 µM
same,CC50,HOP-62; [3],> 100 µM
same,TGI,HOP-62; read-out: Log TGI (converted),85.1 µM
same,GI50,HOP-92,15.5 µM
same,CC50,HOP-92; [3],85.1 µM
same,TGI,HOP-92; read-out: Log TGI (converted),36.3 µM
same,GI50,[2],30.9 µM
same,CC50,[2]; [3],> 100 µM
same,TGI,[2]; read-out: Log TGI (converted),> 100 µM
same,GI50,NCI-H460,31.6 µM
same,LC50,NCI-H460,> 100 µM
same,TGI,NCI-H460; read-out: Log TGI (converted),> 100 µM
same,GI50,HCC 2998,30.2 µM
same,LC50,HCC 2998,> 100 µM
same,TGI,HCC 2998; read-out: Log TGI (converted),> 100 µM
same,GI50,HCT-116,30.2 µM
same,LC50,HCT-116,> 100 µM
same,TGI,HCT-116; read-out: Log TGI (converted),> 100 µM
same,GI50,KM12,22.9 µM
same,CC50,KM12; [3],> 100 µM
same,TGI,KM12; read-out: Log TGI (converted),49 µM
same,GI50,SW-620,28.8 µM
same,CC50,SW-620; [3],> 100 µM
same,TGI,SW-620; read-out: Log TGI (converted),> 100 µM
same,GI50,SF-268,45.7 µM
same,LC50,SF-268,> 100 µM
same,TGI,SF-268; read-out: Log TGI (converted),> 100 µM
same,GI50,SF-539,26.3 µM
same,LC50,SF-539,> 100 µM
same,TGI,SF-539; read-out: Log TGI (converted),74.1 µM
same,GI50,SNB-19,29.5 µM
same,CC50,SNB-19; [3],> 100 µM
same,TGI,SNB-19; read-out: Log TGI (converted),> 100 µM
same,GI50,SNB-75,25.7 µM
same,CC50,SNB-75; [3],> 100 µM
same,TGI,SNB-75; read-out: Log TGI (converted),> 100 µM
same,GI50,U-251,28.8 µM
same,LC50,U-251,> 100 µM
same,TGI,U-251; read-out: Log TGI (converted),> 100 µM
